L major viab: Leishmania major promastigote growth inhibition. Leishmania major promastigotes, resazurin fluorescence viability. hit rate 9% among 200,000. AID 1063. inhibition, % at 10 µM; in the data active = inhibition above about 50%;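 also: promastigotes grown with compound for 44 hours at 28 °C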
b-catenin transl: beta-catenin nuclear translocation modulation | HeLa beta-catenin nuclear translocation, immunofluorescence imaging | nuclear translocation activity, % at 5 µM | hit rate 0.3% among 190,000 | AID 1665;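 active = nuclear translocation activity above 50% at 5 µM, with a well cell count of 50 or more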;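 also: per-cell ratio of nuclear to cytoplasmic median beta-catenin stain intensity; plate controls were DMSO negative control for no effect and GSK-3 inhibitor IX positive control for full effect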
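Read-out: Nuclear/cytoplasmic beta-catenin signal ratio, % activation | Assay system: Human HeLa cell line | Times: 24 h compound exposure at 37°C, 5% CO2 | Signal: Fluorescence imaging of beta-catenin antibody stain plus DAPI | Dosing: 5 µM primary, 0.02–20 µM confirmation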
Dynein cargo inh: blocks dynein driven cargo transport along microtubules | 3617.4 mouse cells, GR-EGFP nuclear translocation imaging; test concentration mostly 20 µM; stimulated with dexamethasone, 1 µM; hits give low values | z-score, hits read low | hit rate 0.47% among 220,000 | AID 1381;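 active = plate z-score of nuclear minus cytoplasmic receptor signal below a set negative limit, without overly bright fluorescence or cell loss, cut at about -3.5 in these data, passing the limit was not always enough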;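 also: z-score of nuclear minus cytoplasmic ring GR-EGFP intensity difference per well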
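Buffer or medium: tet-free, stripped-serum medium; Also added: dexamethasone, 1.0 µM final; Technique: high-content fluorescence imaging after fixation; Times: 48 h induction, 1 h compound, 30 min dex at 37 °C; Read-out: per-cell GR-EGFP intensity, nucleus versus surrounding cytoplasmic ring, well-averaged.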
HSV replic up: HSV replication enhancement. HSV replication augmentation in cells, fold increase. maximum fold increase. hit rate 0.005% among 220,000. AID 1956; in the data active = maximum fold increase above about 1.5; tested in PC3 cells
MT stabilizer: stabilizes microtubules in HeLa cells; HeLa tubulin immunostaining HCS, 24 h; share of cells brighter than vehicle mean+2SD; hit rate 0.83% among 200,000; % tubulin-high responders, % at 10 µM; AID 2205;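 active = plate Z-score above 3 for both tubulin-high and condensed-nucleus cell shares, with cell loss under 80%, at 10 µM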;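 also: anti alpha tubulin signal scored within the nucleus-defined area of each cell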
Active calls of the source: *; i = inactive; · = not tested or not shown. This is a sample that favours compounds with a hit; in the whole collection about 8.9% have one here.

SMILES	L major viab	b-catenin transl	Dynein cargo inh	HSV replic up	MT stabilizer
CC(C)C(=O)Nc1cccc(NC(=O)c2ccc(Cl)cc2Cl)c1	-4	-2	0.17	i	1
COc1ccc(-n2cc(CNCCc3cnc[nH]3)c(-c3cccc(F)c3)n2)cc1	100*	0	0.078	i	3
N#Cc1cccc(C(c2nnnn2C2CCCC2)N2CCC(Cc3ccccc3)CC2)c1 (centres undefined)	65*	-3	-1.2	i	2
Cc1ccc(C)c(N2CCN(C(=O)Cc3ccc(-n4c(=O)[nH]c5ccsc5c4=O)cc3)CC2)c1	51*	·	-0.31	i	2
CC(C)n1c(SCC(=O)N2c3ccccc3Sc3ccccc32)nc2c1c(=O)n(C)c(=O)n2C	60*	-2	-0.72	i	5
CCOc1ccc(NC(=O)c2nnn(CC(=O)Nc3ccccc3OC)c2N)cc1	2	·	-0.43	i	6
CC(=O)Oc1ccccc1N(C(C)=O)S(=O)(=O)c1ccc(C)cc1	-4	0	3.8	i	3
O=c1c2[nH]c3ccccc3c2nc2n1CCCS2	5	0	-0.13	i	4
COC(=O)c1ccc(=O)n(Cc2ccco2)c1	-3	-1	-1.5	·	3
Cc1c(C(=O)Nc2nnc(C(F)(F)F)s2)oc2ccccc12	·	-2	·	i	·
COc1ccc(NC(=O)CCN2C(=O)C3C4CCC(C4)C3C2=O)cc1 (centres undefined)	57*	-2	1.1	i	4
Cc1ccc(CNC(=O)CCNS(=O)(=O)c2ccc(C)cc2)cc1	-6	·	0.29	i	1
Cc1cc(C)nc(/N=C(\N)Nc2ccc(-c3ccccc3)cc2)n1	98*	2	-0.47	i	5
O=C(O)C1C2C=CC(C2)C1C(=O)Nc1cccc(F)c1 (centres undefined)	-6	2	-0.71	i	2
Cc1ccsc1/C=N/N1CCN(c2ccccc2)CC1	53*	3	1.3	i	2
Cc1cc(NC(=S)NC(=O)c2ccccc2)ccc1-c1cc2ccccc2oc1=O	35	0	0.17	i	15*
CCOC(=O)/C(CCC[N+](C)(CC)CC)=N\O	5	-1	1.7	i	2
CCN(CC)c1ccc(NC(=O)c2ccco2)c(C)c1	-2	·	-1.9	i	3
COc1cc(SC)ccc1C(=O)N1CCN(c2ccccc2OC)CC1	0	50*	0.33	i	23*
COc1ccccc1N1CCN(C(=O)C(Sc2ccccc2)c2ccccc2)CC1 (centres undefined)	81*	5	-0.091	i	6
CN1/C(=C/c2cc[n+](C)c3ccccc23)C=Cc2ccccc21	101*	-8	0.13	i	9
Cc1ccc(/C=C2/C(=O)c3ccc(C(=O)O)cc3C2=O)o1	-9	0	-0.29	i	2
COc1ccc(OC)c(Nc2nc(-c3cccc([N+](=O)[O-])c3)nc3ccccc23)c1	3	-1	-0.91	i	1
O=C(/C=C/c1cccc(C(F)(F)F)c1)Nc1cccc(C(F)(F)F)c1	96*	1	0.069	i	2
O=C(NCCc1ccccc1)C(c1cccs1)N(C(=O)CCl)c1ccc(Cl)cc1 (centres undefined)	101*	0	-3.5	i	7
SMILES	L major viab	b-catenin transl	Dynein cargo inh	HSV replic up	MT stabilizer
O=C(O)C1CCC(=O)N(C2CC2)C1c1ccccc1 (centres undefined)	0	·	3.2	i	0
O=C(NC(=S)NCCN1CCOCC1)c1ccccc1Br	40	2	-0.7	i	3
COc1ccccc1C(C[N+](=O)[O-])c1c[nH]c2ccccc12 (centres undefined)	·	6	0.16	i	·
COc1cc(C(Nc2ccccn2)c2c(NC(=O)c3ccco3)sc(C)c2C)cc(OC)c1OC (centres undefined)	19	0	-0.6	i	4
O=C(C1CC1)N1CCC(C(O)(c2ccccc2)c2ccccc2)CC1	95*	-7	-0.73	i	1
Cc1ccc(C(=O)Nc2cccc(C(=O)O)c2)cc1S(=O)(=O)N1CCOCC1	0	-2	-1.4	i	3
CC(C)c1ccccc1OCC(=O)NC1CCCc2ccccc21 (centres undefined)	5	2	0.31	i	3
CCNc1nc(NC(C)C)nc(N(n2cnnc2)S(=O)(=O)c2ccc(C)cc2)n1	58*	-1	2.9	i	4

Screens (PubChem)
